ChEMBL document CHEMBL4814013, “Scaffold repurposing of fendiline: Identification of potent KRAS plasma membrane localization inhibitors” (Eur J Med Chem, 2021)
Activity calls are given as the source filed them. The calls are words filed in the database; no cut-off is given here.

Key:
MDCK [1] = assay: Inhibition of ASM in dog MDCK cells co-expressing recombinant full length mGFP-tagged KRAS G12V mutant and mCherry-CAAX assessed as reduction in plasma membrane localization of KRAS mutant incubated for 48 hrs by confocal microscopic analysis relative to control; assay type: cell membranes; conditions: Canis lupus familiaris
Summary of the method: (§1)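 MDCK cells stably co-expressing mGFP-KRAS G12V or mGFP-LactC2 with mCherry-CAAX (HRAS 179–189 C181S/C184S) grown on coverslips in DMEM/10% FBS. Treated 48 h with 0.1% DMSO or graded drug, fixed in 4% paraformaldehyde, then quantitative confocal imaging. Mislocalization scored as the Manders fraction of mCherry-CAAX co-localizing with the GFP probe. IC50 and Emax from three independent experiments.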

MDCK [2] = assay: Cytotoxicity against dog MDCK cells at 30 uM; assay type: functional, cell-based; conditions: Canis lupus familiaris
[3] = Inhibition of ASM in dog MDCK cells co-expressing recombinant full length mGFP-tagged KRAS G12V mutant and mCherry-CAAX assessed as reduction in plasma membrane localization of KRAS mutant incubated for 48 hrs by confocal microscopic analysis; assay type: cell membranes, Canis lupus familiaris; summary of the method: as §1

For C[C@H](c1ccc(F)cc1)N(CC=C(c1ccccc1)c1ccccc1)CCN1CCN(C)CC1, the Emax (MDCK [1]) was 0.83, the Activity (MDCK [2]) was “Active” and the IC50 [3] was 1.5 µM.

For COc1ccc([C@@H](C)N(CC=C(c2ccccc2)c2ccccc2)CCO)cc1, the Emax (MDCK [1]) was 0.72, the Activity (MDCK [2]) was “inactive” and the IC50 [3] was 0.2 µM.

For COc1ccc([C@@H](C)N(C/C=C/c2ccccc2)CCN2CCN(C)CC2)cc1, the Emax (MDCK [1]) was 0.84, the Activity (MDCK [2]) was “inactive” and the IC50 [3] was 14.8 µM.

With COc1ccc([C@@H](C)N(CC=C(c2ccccc2)c2ccccc2)CCF)cc1 the Emax (MDCK [1]) was 0.52, the Activity (MDCK [2]) was “inactive” and the IC50 [3] was 10.1 µM.

In the case of COc1cccc([C@@H](C)N(CC=C(c2ccccc2)c2ccccc2)CCN2CCN(C)CC2)c1, the Emax (MDCK [1]) is reported as 0.75, the Activity (MDCK [2]) is reported as “Active” and the IC50 [3] is reported as 2.8 µM.

With COc1ccc([C@@H](C)N(CC=C(c2ccccc2)c2ccccc2)CCN(C)C)cc1 the Emax (MDCK [1]) was 0.66, the Activity (MDCK [2]) was “Active” and the IC50 [3] was 11.2 µM.

In the case of COc1ccccc1[C@@H](C)N(CC=C(c1ccccc1)c1ccccc1)CCN1CCN(C)CC1, the Emax (MDCK [1]) is reported as 0.86, the Activity (MDCK [2]) is reported as “Active” and the IC50 [3] is reported as 3.8 µM.

With CCN(CC)CCN(CC=C(c1ccccc1)c1ccccc1)[C@H](C)c1ccc(OC)cc1 the Emax (MDCK [1]) was 0.89 and the Activity (MDCK [2]) was “Active”.

With COc1ccc([C@@H](C)N(CC=C(c2ccccc2)c2ccccc2)CCN2CCCCC2)cc1 the Emax (MDCK [1]) was 0.83, the Activity (MDCK [2]) was “Active” and the IC50 [3] was 0.6 µM.

With COc1ccc([C@@H](C)N(CC=C(c2ccccc2)c2ccccc2)CCN2CCC2)cc1 the Emax (MDCK [1]) was 0.69, the Activity (MDCK [2]) was “Active” and the IC50 [3] was 0.5 µM.

In the case of COc1ccc([C@@H](C)N(CC=C(c2ccccc2)c2ccccc2)CCCCN2CCN(C)CC2)cc1, the Emax (MDCK [1]) is reported as 0.81 and the Activity (MDCK [2]) is reported as “Active”.

In the case of C[C@H](c1ccc(Cl)cc1)N(CC=C(c1ccccc1)c1ccccc1)CCN1CCN(C)CC1, the Emax (MDCK [1]) is reported as 0.7, the Activity (MDCK [2]) is reported as “Active” and the IC50 [3] is reported as 3.8 µM.

For C=CCN(CC=C(c1ccccc1)c1ccccc1)[C@H](C)c1ccc(OC)cc1, the Emax (MDCK [1]) was 0.47, the Activity (MDCK [2]) was “inactive” and the IC50 [3] was 13 µM.
